According to ChEMBL document CHEMBL2413015, “Synthesis, evaluation and molecular dynamics study of some new 4-aminopyridine semicarbazones as an antiamnesic and cognition enhancing agents” (Bioorg Med Chem, 2013):

Tests used:
Rattus norvegicus [1] = experiment: Activity at AChE in Charles Foster rat prefrontal cortex assessed as substrate hydrolyzed per mg of protein at 5 mg/kg, po for 8 days by Ellman's method (reference value: 45.83 +/- 0.94 mol/min); format: functional
Rattus norvegicus [2] = experiment: Activity at AChE in Charles Foster rat hypothalamus assessed as substrate hydrolyzed per mg of protein at 10 mg/kg, po for 8 days by Ellman's method (reference value: 40.50 +/- 0.76 mol/min); format: functional
Rattus norvegicus [3] = experiment: Cognitive enhancing effect in Wistar rat assessed as reversal of learning impairment measured as transfer latency at 5 mg/kg, po for 8 days measured on second day of test by elevated plus maze test (reference value: 66.824 +/- 0.47 seconds); format: functional
Procedure, shortened: (§1)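 Oral dosing at 5 or 10 mg/kg for 8 days, suspended in 0.3% carboxymethyl cellulose; vehicle-treated controls. Transfer latency on elevated plus maze measured on first and second days of exposure (treatment days 7 and 8). Mean ± SEM, n = 6, one-way ANOVA versus vehicle control.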

Rattus norvegicus [4] = experiment: (§2) Cognitive enhancing effect in Charles Foster rat assessed as reversal of scopolamine-induced amnesia measured as transfer latency at 5 mg/kg, po for 8 days administered 1 hr prior to scopolamine-challenge on day 7 measured on same day by elevated plus maze test (reference value: 67.83 +/- 0.94 seconds); format: functional
Rattus norvegicus [5] = experiment: (§3) Cognitive enhancing effect in Charles Foster rat assessed as reversal of scopolamine-induced amnesia measured as transfer latency at 5 mg/kg, po for 8 days administered 1 hr prior to scopolamine-challenge on day 7 measured on day 8 by elevated plus maze test (reference value: 62.17 +/- 0.47 seconds); format: functional
Rattus norvegicus [6] = experiment: Toxicity in albino rat assessed as change in normal behavioral response upto 100 mg/kg after 30 mins to 48 hrs; format: organism-based; set-up: dose 100 mg/kg; conditions: in vivo
Procedure, shortened: (§4)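 Acute toxicity followed OECD guidelines. Nulliparous, non-pregnant female albino rats (120–150 g) were fasted overnight with water ad libitum. Graded oral doses up to 100 mg/kg were given in 0.3% carboxymethyl cellulose. Rats were observed continuously for 30 min, at 2 h and up to 48 h for behavioural or autonomic changes, tremors, convulsions, salivation, diarrhoea, sleep, lacrimation, cardiovascular signs, feeding and mortality.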

Rattus norvegicus [7] = experiment: Cognitive enhancing effect in Wistar rat assessed as reversal of learning impairment measured as transfer latency at 10 mg/kg, po for 8 days measured on first day of test by elevated plus maze test (reference value: 70.846 +/- 0.76 seconds); format: functional; procedure, shortened: as §1
Cholinesterase [8] = target: T1, Cholinesterase (Homo sapiens, UniProt P06276); experiment: Non competitive inhibition of human serum BChE using butyrylthiocholine iodide as substrate by Lineweaver-Burk plot analysis
Procedure, shortened: (§5)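 Ellman assay in phosphate buffer pH 8 with a fixed amount of cholinesterase. Thiocholine substrate was varied from below to above, but near, Km, with or without inhibitor. Inhibition type was assigned from Lineweaver–Burk plots.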

Acetylcholinesterase [9] = target: T2, Acetylcholinesterase (Electrophorus electricus, UniProt O42275); experiment: Inhibition of electric eel AChE using acetylthiocholine iodide as substrate preincubated for 20 mins prior to substrate addition by Ellman's method
Rattus norvegicus [10] = experiment: Toxicity in albino rat assessed as mortality upto 100 mg/kg after 30 mins to 48 hrs; format: organism-based; set-up: dose 100 mg/kg; conditions: in vivo; procedure, shortened: as §4
Rattus norvegicus [11] = experiment: Cognitive enhancing effect in Wistar rat assessed as reversal of learning impairment measured as transfer latency at 10 mg/kg, po for 8 days measured on second day of test by elevated plus maze test (reference value: 66.824 +/- 0.47 seconds); format: functional; procedure, shortened: as §1
Rattus norvegicus [12] = experiment: Cognitive enhancing effect in po dosed Wistar rat assessed as reversal of learning impairment measured as transfer latency administered for 8 days by elevated plus maze test; format: functional, organism-based; procedure, shortened: as §1
Rattus norvegicus [13] = experiment: as §3, with “10” for “5”; format: functional
Rattus norvegicus [14] = experiment: Activity at AChE in Charles Foster rat hippocampus assessed as substrate hydrolyzed per mg of protein at 10 mg/kg, po for 8 days by Ellman's method (reference value: 47.50 +/- 0.84 mol/min); format: functional
Rattus norvegicus [15] = experiment: Activity at AChE in Charles Foster rat hypothalamus assessed as substrate hydrolyzed per mg of protein at 5 mg/kg, po for 8 days by Ellman's method (reference value: 40.50 +/- 0.76 mol/min); format: functional
Rattus norvegicus [16] = experiment: Activity at AChE in Charles Foster rat hippocampus assessed as substrate hydrolyzed per mg of protein at 5 mg/kg, po for 8 days by Ellman's method (reference value: 47.50 +/- 0.84 mol/min); format: functional
Cholinesterase [17] = target: T1, Cholinesterase; experiment: Inhibition of human serum BChE using butyrylthiocholine iodide as substrate preincubated for 20 mins prior to substrate addition by Ellman's method
Procedure, shortened: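 Human serum BChE was dissolved in 0.1% gelatine. The final mix held 0.1 M phosphate pH 8.0, DTNB, 0.02 unit/mL enzyme and butyrylthiocholine iodide. Five inhibitor concentrations spanning 20–80% inhibition were preincubated with enzyme for 20 min at 37 °C, then substrate was added. Rate was read at 412 nm over 5 min against an enzyme-free blank. Each point was run in triplicate, and IC50 was read graphically from log concentration–% inhibition curves.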

Rattus norvegicus [18] = experiment: as §2, with “10” for “5”; format: functional
Rattus norvegicus [19] = experiment: Activity at AChE in Charles Foster rat prefrontal cortex assessed as substrate hydrolyzed per mg of protein at 10 mg/kg, po for 8 days by Ellman's method (reference value: 45.83 +/- 0.94 mol/min); format: functional
[20] = Selectivity ratio of IC50 for human serum BChE to IC50 for electric eel AChE
Procedure, shortened: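 Ratio of IC50 (BChE) to IC50 (AChE). Both came from Ellman assays at 0.1 M phosphate pH 8.0 and 0.02 unit/mL enzyme: AChE (stock in phosphate buffer) with acetylthiocholine, human serum BChE (stock in 0.1% gelatine) with butyrylthiocholine.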

Rattus norvegicus [21] = experiment: Cognitive enhancing effect in Wistar rat assessed as reversal of learning impairment measured as transfer latency at 5 mg/kg, po for 8 days measured on first day of test by elevated plus maze test (reference value: 70.846 +/- 0.76 seconds); format: functional; procedure, shortened: as §1
Acetylcholinesterase [22] = target: T2, Acetylcholinesterase; experiment: Competitive inhibition of electric eel AChE using acetylthiocholine iodide as substrate by Lineweaver-Burk plot analysis; procedure, shortened: as §5
Cholinesterase [23] = target: T1, Cholinesterase; experiment: Competitive inhibition of human serum BChE using butyrylthiocholine iodide as substrate by Lineweaver-Burk plot analysis; procedure, shortened: as §5
Acetylcholinesterase [24] = target: T2, Acetylcholinesterase; experiment: Non competitive inhibition of electric eel AChE using acetylthiocholine iodide as substrate by Lineweaver-Burk plot analysis

T2 sequence (O42275 whole entry): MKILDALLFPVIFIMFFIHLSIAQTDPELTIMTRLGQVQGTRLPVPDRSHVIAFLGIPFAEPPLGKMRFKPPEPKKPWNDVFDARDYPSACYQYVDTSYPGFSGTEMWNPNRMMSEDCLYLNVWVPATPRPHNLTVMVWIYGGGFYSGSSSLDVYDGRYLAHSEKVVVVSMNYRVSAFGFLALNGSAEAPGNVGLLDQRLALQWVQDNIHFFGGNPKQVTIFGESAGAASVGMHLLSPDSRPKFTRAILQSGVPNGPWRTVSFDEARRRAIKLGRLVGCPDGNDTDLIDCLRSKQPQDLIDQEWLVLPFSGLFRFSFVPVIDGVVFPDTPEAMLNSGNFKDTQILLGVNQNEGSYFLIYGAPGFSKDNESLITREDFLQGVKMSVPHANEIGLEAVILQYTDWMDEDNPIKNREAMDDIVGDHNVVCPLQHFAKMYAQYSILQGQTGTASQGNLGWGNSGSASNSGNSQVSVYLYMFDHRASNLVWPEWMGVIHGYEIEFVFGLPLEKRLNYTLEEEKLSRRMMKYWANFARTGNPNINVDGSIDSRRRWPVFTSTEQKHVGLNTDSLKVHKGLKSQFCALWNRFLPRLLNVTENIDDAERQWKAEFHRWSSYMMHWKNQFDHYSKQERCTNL
T1 sequence (P06276 whole entry): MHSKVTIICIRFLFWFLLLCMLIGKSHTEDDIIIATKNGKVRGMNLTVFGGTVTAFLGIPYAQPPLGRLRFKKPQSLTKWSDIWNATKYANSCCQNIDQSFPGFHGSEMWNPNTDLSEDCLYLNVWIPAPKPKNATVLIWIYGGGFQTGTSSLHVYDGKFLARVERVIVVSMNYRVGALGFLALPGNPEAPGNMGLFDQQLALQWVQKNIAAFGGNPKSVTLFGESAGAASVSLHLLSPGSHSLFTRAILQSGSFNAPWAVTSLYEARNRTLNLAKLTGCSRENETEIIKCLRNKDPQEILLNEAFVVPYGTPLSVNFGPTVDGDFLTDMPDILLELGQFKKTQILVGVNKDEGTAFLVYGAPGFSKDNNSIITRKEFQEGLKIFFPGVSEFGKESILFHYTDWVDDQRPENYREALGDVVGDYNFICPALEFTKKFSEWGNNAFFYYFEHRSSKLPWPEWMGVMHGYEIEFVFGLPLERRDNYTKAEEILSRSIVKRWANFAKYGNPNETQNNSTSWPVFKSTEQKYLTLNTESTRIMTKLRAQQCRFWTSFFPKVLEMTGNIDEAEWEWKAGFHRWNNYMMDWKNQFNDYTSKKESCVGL

Row | SMILES | Activity (Rattus norvegicus [1]) [mol/min] | Activity (Rattus norvegicus [2]) [mol/min] | Time (Rattus norvegicus [3]) [s] | Time (Rattus norvegicus [4]) [s] | Time (Rattus norvegicus [5]) [s] | Activity (Rattus norvegicus [6]) | Time (Rattus norvegicus [7]) [s] | IC50 (Acetylcholinesterase [9]; read-out: IC50) [µM] | Activity (Rattus norvegicus [10]) | Time (Rattus norvegicus [11]) [s] | Activity (Rattus norvegicus [12]) | Time (Rattus norvegicus [13]) [s] | Activity (Rattus norvegicus [14]) [mol/min] | Activity (Rattus norvegicus [15]) [mol/min] | Activity (Rattus norvegicus [16]) [mol/min] | IC50 (Cholinesterase [17]) [µM] | Time (Rattus norvegicus [18]) [s] | Activity (Rattus norvegicus [19]) [mol/min] | Ratio IC50 [20] | Time (Rattus norvegicus [21]) [s] | other results
1 | COc1cc(/C=N/NC(=O)Nc2ccncc2)ccc1O | 36.62 | 33.67 | 46.17 | 68.17 | 64.5 | Non-toxic | 49.67 | 18.7 | Non-toxic | 40.5 | Dose-dependent effect | 57.87 | 36.83 | 35.83 | 39.5 | 528 | 65 | 35.5 | 28.2 | 52 | Ki (Cholinesterase [8]): 446 µM; IC50 (Acetylcholinesterase [9]; read-out: pIC50 (converted)): 19.1 µM; Ki (Acetylcholinesterase [22]): 20.5 µM
2 | O=C(N/N=C/c1ccc(O)cc1O)Nc1ccncc1 | 36.17 | 32.5 | 42.5 | 65.57 | 61.83 | Non-toxic | 49.17 | 4.26 | Non-toxic | 40.33 | Dose-dependent effect | 57.67 | 35.03 | 34.83 | 37.5 | 58.2 | 65.17 | 34.83 | 13.7 | 51 | Ki (Cholinesterase [8]): 72.7 µM; Ki (Acetylcholinesterase [22]): 3.56 µM
3 | O=C(N/N=C/c1ccccc1O)Nc1ccncc1 | 39.33 | 34.67 | 49.12 | 70.17 | 65 | Non-toxic | 54.19 | 32.5 | Non-toxic | 48.15 | Dose-dependent effect | 63.67 | 36.83 | 36.33 | 39.17 | 246 | 67.33 | 37.5 | 7.56 | 55.21 | Ki (Cholinesterase [8]): 212 µM; IC50 (Acetylcholinesterase [9]; read-out: pIC50 (converted)): 33.1 µM; Ki (Acetylcholinesterase [22]): 25.6 µM
4 | COc1ccc(/C=N/NC(=O)Nc2ccncc2)cc1 | 39.5 | 36.83 | 50.5 | 70.17 | 65.83 | Non-toxic | 56.33 | 48.3 | Non-toxic | 48.67 | Dose-dependent effect | 63.33 | 37.5 | 35.17 | 40.33 | 786 | 67.83 | 37.83 | 16.3 | 56.17 | Ki (Cholinesterase [23]): 624 µM; IC50 (Acetylcholinesterase [9]; read-out: pIC50 (converted)): 49 µM; Ki (Acetylcholinesterase [22]): 35.5 µM
5 | O=C(NN=C(c1ccccc1)c1ccccc1)Nc1ccncc1 | 32.67 | 29.17 | 40.42 | 64.57 | 56.13 | Non-toxic | 43.73 | 0.052 | Non-toxic | 37.97 | Dose-dependent effect | 54.17 | 32 | 31 | 33.67 | 18.5 | 61.83 | 30 | 355 | 46.81 | Ki (Acetylcholinesterase [24]): 0.082 µM; Ki (Cholinesterase [23]): 16.8 µM
6 | C/C(=N\NC(=O)Nc1ccncc1)c1ccc(O)cc1 | 35.5 | 31.5 | 43.17 | 65.33 | 60.5 | Non-toxic | 48.17 | 0.145 | Non-toxic | 39.5 | Dose-dependent effect | 56.83 | 34.17 | 34.13 | 36.33 | 0.358 | 64.17 | 33.83 | 2.46 | 48.07 | Ki (Acetylcholinesterase [24]): 0.246 µM; Ki (Cholinesterase [23]): 0.628 µM; IC50 (Acetylcholinesterase [9]; read-out: pIC50 (converted)): 0.148 µM
